Assays:
[1] = target: Metabotropic glutamate receptor 3 (Rattus norvegicus) (UniProt P31422); assay: Antagonistic activity against Glutamate receptor in rat spinal cord at concentration of 5 uM.; assay type: functional, tissue-based
Summary of the method: (§1)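 Neonatal rat spinal cord, hemisected sagittally, superfused at 1 mL/min with oxygenated Krebs-Henseleit medium containing 0.5% urethane at room temperature. Agonists were given in 2-mL doses in the superfusate. Antagonist was superfused continuously for at least 15 min before agonist retesting. Read-out was ventral root depolarization (DC potential, ventral root vs cord body), measured as amplitude and area of response.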

Substance-P receptor = Substance-P receptor (Rattus norvegicus, UniProt P14600); assay: Histamine releasing activity of Substance P from isolated rat peritoneal mast cells; assay type: functional
Summary of the method: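 Histamine release from isolated rat peritoneal mast cells, method of Fretwell et al. Dose-response curves were built over a range of concentrations, and EC50 values were calculated from the curves.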

[2] = target: Substance-P receptor (Cavia porcellus) (UniProt P30547); assay: In vitro inhibition of substance P induced contractions of the guinea pig ileum at 5 uM.; assay type: tissue-based
Summary of the method: (§2)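 Agonist (SP or SP(6-11)-hexapeptide) dose-response curves on a 3-min cycle with 1-min contact, then washout. Dose ratio = agonist EC50 with antagonist / EC50 alone. At least two preparations per compound; ratios below 2 taken as insignificant.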

[3] = target: Substance-P receptor (Cavia porcellus) (UniProt P30547); assay: In vitro inhibition of substance P (6-11) hexapeptide induced contractions of the guinea pig ileum at 5 uM.; assay type: tissue-based; summary of the method: as §2
[4] = target: Substance-P receptor (Rattus norvegicus) (UniProt P14600); assay: Antagonistic activity against Substance P receptor in rat spinal cord at concentration of 50 uM.
[5] = target: Substance-P receptor (Rattus norvegicus) (UniProt P14600); assay: Antagonistic activity against Substance P receptor in rat spinal cord at concentration of 10 uM.
[6] = Antagonistic activity against Glutamate receptor in rat spinal cord at concentration of 50 uM.
[7] = target: Substance-P receptor (Rattus norvegicus) (UniProt P14600); assay: Antagonistic activity against Substance P(6-11) receptor in rat spinal cord at concentration of 50 uM.
[8] = target: Metabotropic glutamate receptor 3 (Rattus norvegicus) (UniProt P31422); assay: Antagonistic activity against Glutamate receptor in rat spinal cord at concentration of 10 uM.; assay type: functional, tissue-based; summary of the method: as §1
[9] = target: Substance-P receptor (Cavia porcellus) (UniProt P30547); assay: In vitro inhibition of substance P (6-11) hexapeptide induced contractions of the guinea pig ileum at 10 uM.; assay type: tissue-based; summary of the method: as §2
[10] = system: muscarinic acetylcholine receptor (Rattus norvegicus); assay: Antagonistic activity against Carbachol receptor in rat spinal cord at concentration of 5 uM.
[11] = target: Substance-P receptor (Rattus norvegicus) (UniProt P14600); assay: Antagonistic activity against Substance P receptor in rat spinal cord at concentration of 5 uM.
[12] = system: muscarinic acetylcholine receptor (Rattus norvegicus); assay: Antagonistic activity against Carbachol receptor in rat spinal cord at concentration of 10 uM.
[13] = target: Substance-P receptor (Rattus norvegicus) (UniProt P14600); assay: Antagonistic activity against Substance P(6-11) receptor in rat spinal cord at concentration of 5 uM.
[14] = target: Substance-P receptor (Rattus norvegicus) (UniProt P14600); assay: Antagonistic activity against Substance P(6-11) receptor in rat spinal cord at concentration of 10 uM.
[15] = target: Substance-P receptor (Cavia porcellus) (UniProt P30547); assay: In vitro inhibition of substance P induced contractions of the guinea pig ileum at 10 uM.; assay type: tissue-based; summary of the method: as §2
[16] = target: Metabotropic glutamate receptor 3 (Rattus norvegicus) (UniProt P31422); assay: Antagonistic activity against Glutamate receptor in rat spinal cord at concentration of 25 uM.; assay type: functional, tissue-based; summary of the method: as §1
[17] = target: Metabotropic glutamate receptor 3 (Rattus norvegicus) (UniProt P31422); assay: Antagonistic activity against Glutamate receptor in rat spinal cord at concentration of 50 uM.; assay type: functional, tissue-based; summary of the method: as §1
[18] = target: Substance-P receptor (Rattus norvegicus) (UniProt P14600); assay: Antagonistic activity against Substance P(6-11) receptor in rat spinal cord at concentration of 25 uM.
[19] = system: muscarinic acetylcholine receptor (Rattus norvegicus); assay: Antagonistic activity against Carbachol receptor in rat spinal cord at concentration of 50 uM.
[20] = target: Substance-P receptor (Rattus norvegicus) (UniProt P14600); assay: Antagonistic activity against Substance P receptor in rat spinal cord at concentration of 25 uM.
[21] = target: Substance-P receptor (Cavia porcellus) (UniProt P30547); assay: Antagonistic activity against Substance P receptor in guinea pig ileum at concentration of 1 uM.; assay type: functional, tissue-based
Summary of the method: (§3)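 Distal ileum from Dunkin-Hartley guinea pigs (300-350 g, both sexes), held in a 5-mL bath of Krebs solution at 37 °C gassed with 95% O2/5% CO2. Agonist dose-response curves ran on a 3-min cycle with 1-min contact, then washout. Dose ratio = agonist EC50 with antagonist / EC50 alone. At least two preparations per compound; ratios below two were taken as insignificant.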

[22] = target: Substance-P receptor (Cavia porcellus) (UniProt P30547); assay: Antagonistic activity against Substance P(6-11) receptor in guinea pig ileum at concentration of 1 uM.; assay type: functional, tissue-based; summary of the method: as §3

Sequence of Substance-P receptor (Rattus norvegicus) (P14600 whole entry, looked up): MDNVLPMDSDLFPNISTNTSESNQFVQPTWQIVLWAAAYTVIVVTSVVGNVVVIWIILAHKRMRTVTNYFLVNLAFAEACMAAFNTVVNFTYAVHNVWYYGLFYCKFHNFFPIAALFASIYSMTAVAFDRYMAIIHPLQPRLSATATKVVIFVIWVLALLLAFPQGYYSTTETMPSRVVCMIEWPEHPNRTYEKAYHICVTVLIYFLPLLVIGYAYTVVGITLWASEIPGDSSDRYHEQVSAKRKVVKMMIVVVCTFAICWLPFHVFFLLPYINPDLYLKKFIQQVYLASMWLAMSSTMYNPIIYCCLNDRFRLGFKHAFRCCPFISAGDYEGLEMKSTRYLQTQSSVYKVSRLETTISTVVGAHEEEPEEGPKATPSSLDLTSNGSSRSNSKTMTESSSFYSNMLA
Sequence of Metabotropic glutamate receptor 3 (Rattus norvegicus) (P31422 23-879 limits assumed): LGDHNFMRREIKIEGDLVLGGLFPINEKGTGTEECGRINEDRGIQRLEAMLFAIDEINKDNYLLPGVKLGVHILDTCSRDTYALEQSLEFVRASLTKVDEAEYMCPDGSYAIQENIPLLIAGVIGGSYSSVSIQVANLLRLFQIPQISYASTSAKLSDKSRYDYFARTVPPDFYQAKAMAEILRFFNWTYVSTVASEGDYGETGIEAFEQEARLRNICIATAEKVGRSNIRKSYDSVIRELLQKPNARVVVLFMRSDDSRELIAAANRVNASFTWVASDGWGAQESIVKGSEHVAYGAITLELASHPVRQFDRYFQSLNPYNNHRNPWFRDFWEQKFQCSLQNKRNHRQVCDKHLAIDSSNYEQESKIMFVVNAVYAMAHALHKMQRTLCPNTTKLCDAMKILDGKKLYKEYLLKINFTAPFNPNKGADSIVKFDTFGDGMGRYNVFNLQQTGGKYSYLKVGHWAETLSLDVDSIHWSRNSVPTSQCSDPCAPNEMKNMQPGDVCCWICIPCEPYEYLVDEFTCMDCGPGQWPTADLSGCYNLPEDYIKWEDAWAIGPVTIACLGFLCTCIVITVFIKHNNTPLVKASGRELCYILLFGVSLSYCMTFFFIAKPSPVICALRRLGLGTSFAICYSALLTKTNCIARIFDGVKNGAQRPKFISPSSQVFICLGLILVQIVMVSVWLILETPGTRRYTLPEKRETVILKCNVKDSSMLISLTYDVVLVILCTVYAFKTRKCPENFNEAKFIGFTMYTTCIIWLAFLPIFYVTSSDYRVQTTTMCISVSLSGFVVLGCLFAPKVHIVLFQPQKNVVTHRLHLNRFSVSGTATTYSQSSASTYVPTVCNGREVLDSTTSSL
Sequence of Substance-P receptor (Cavia porcellus) (P30547 whole entry): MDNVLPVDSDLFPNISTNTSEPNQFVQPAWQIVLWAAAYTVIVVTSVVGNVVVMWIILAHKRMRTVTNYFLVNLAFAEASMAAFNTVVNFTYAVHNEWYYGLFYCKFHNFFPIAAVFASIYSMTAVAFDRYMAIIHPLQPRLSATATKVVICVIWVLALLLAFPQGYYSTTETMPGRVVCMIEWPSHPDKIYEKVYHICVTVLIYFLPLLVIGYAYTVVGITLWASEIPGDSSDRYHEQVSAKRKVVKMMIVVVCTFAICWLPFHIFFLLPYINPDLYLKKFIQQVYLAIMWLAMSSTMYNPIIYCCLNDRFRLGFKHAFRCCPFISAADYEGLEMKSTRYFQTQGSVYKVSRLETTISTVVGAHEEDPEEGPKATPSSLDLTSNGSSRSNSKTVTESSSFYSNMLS
Sequence of Substance-P receptor (P14600 whole entry): as the sequence (P14600 whole entry, looked up) above

Change in amplitude response [1] | IC50 (Substance-P receptor) | Activity [2] | Activity [3] | Change in amplitude response [4] | Change in amplitude response [5] | Change in amplitude response [7] | Change in amplitude response [8] | Change in amplitude response [12] | Change in amplitude response [14] | Activity [15] | Change in amplitude response [16] | Change in amplitude response [17] | Change in amplitude response [19] | SMILES | also measured
-3% | 0.6 µM | 14 dose ratio | 3.2 dose ratio | -37% | 3% | -85% | -1% | -51% | -75% | 31.1 dose ratio |  |  |  | COC(=O)[C@H](CCSC)NC(=O)[C@H](CC(C)C)NC(=O)[C@@H](Cc1c[nH]c2ccccc12)NC(=O)[C@H](Cc1ccccc1)NC(=O)[C@@H](Cc1ccccc1)NC(=O)[C@H](CCCN=C(N)N)NC(=O)[C@H](CC(N)=O)NC(=O)C1CCCN1C(=O)[C@H](CCCCNC(=O)OCc1ccccc1)NC(=O)C1CCCN1C(=O)[C@H](CCCN=C(N)N)NC(=O)OCc1ccccc1 (stereo in doubt) | Change in amplitude response [6]: 20%; Activity [9]: 11.1 dose ratio; Change in amplitude response [10]: -52%; Change in amplitude response [11]: -29%; Change in amplitude response [13]: -73%
-15% |  |  |  |  |  |  |  |  |  |  | -24% | -36% |  | COC(=O)[C@@H](CCSC)NC(=O)[C@H](CC(C)C)NC(=O)CN(C)C(=O)[C@H](Cc1ccccc1)NC(=O)[C@@H](Cc1ccccc1)NC(=O)[C@H](CCC(N)=O)NC(=O)[C@H](CCC(N)=O)NC(=O)C1CCCN1C(=O)[C@H](CCCCNC(=O)OCc1ccccc1)NC(=O)C1CCCN1C(=O)[C@H](CCCN=C(N)N)NC(=O)OCc1ccccc1 (stereo in doubt) | 
 |  |  |  |  | 19% | -75% | -3% | -6% | -33% | 10.5 dose ratio | -13% |  | -24% | COC(=O)[C@@H](CCSC)NC(=O)[C@H](CC(C)C)NC(=O)CNC(=O)[C@@H](Cc1c[nH]c2ccccc12)NC(=O)[C@@H](Cc1c[nH]c2ccccc12)NC(=O)[C@H](CCC(N)=O)NC(=O)[C@H](CCC(N)=O)NC(=O)[C@@H]1CCCN1C(=O)[C@H](CCCCNC(=O)OCc1ccccc1)NC(=O)[C@@H]1CCCN1C(=O)[C@H](CCCN=C(N)N)NC(=O)OCc1ccccc1 | Change in amplitude response [18]: -77%; Change in amplitude response [20]: 18%
 | 500 µM | 2.1 dose ratio | 16 dose ratio | -17% | 15% | -79% | -3% | -26% | -56% |  |  | 11% | -40% | COC(=O)[C@H](CCSC)NC(=O)[C@H](CC(C)C)NC(=O)[C@@H](Cc1c[nH]c2ccccc12)NC(=O)[C@H](Cc1ccccc1)NC(=O)[C@@H](Cc1ccccc1)NC(=O)[C@H](CCCN=C(N)N)NC(=O)[C@H](CC(N)=O)NC(=O)OC(C)(C)C | Activity [21]: < 2 dose ratio; Activity [22]: 4.4 dose ratio
